Each structure is given as a SMILES string. Active and inactive are the calls of the source. The calls are words filed in the database; no cut-off is given here.

The source of these data is ChEMBL document CHEMBL4425113, “Chromenopyrazole, a Versatile Cannabinoid Scaffold with in Vivo Activity in a Model of Multiple Sclerosis” (J Med Chem, 2016).

Data set [1] is described as follows: Binding affinity to PDEA modified AGP (unknown origin) at 40 uM by surface plasmon resonance method. It is filed as ADME. The following applies: human, isolated protein. Background: Surface plasmon resonance follows binding to a sensor surface in real time, without labels.
In a further data set the target is Cannabinoid receptor 1 (Homo sapiens, UniProt P21554). Kind of data set: biochemical. It is filed as cell-based, HEK293.
Data set [2] is filed under the species Homo sapiens. Kind of data set: Selectivity ratio of Ki for human CB1 receptor to Ki for human CB2 receptor. The essentials:
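Membranes from cells transfected with hCB1 (8 μg/well; Tris 50 mM, MgCl2 5 mM, EDTA 2.5 mM, BSA 0.5 mg/mL, pH 7.4) or hCB2 (4 μg/well; EGTA 2.5 mM, BSA 1 mg/mL, pH 7.5); [3H]CP55940, 90 min at 30 °C. […] Nonspecific binding 10 μM WIN55212-2; GF/C filtration, scintillation; ≥3 experiments in triplicate.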

Data set [3] has as its target T1, Cannabinoid receptor 2 (Homo sapiens, UniProt P34972). In words: Displacement of [3H]-CP55940 from human CB2 receptor expressed in HEK293 cell membranes after 90 mins by liquid scintillation counting method.
Data set [4] is filed under the species Homo sapiens. In words: Selectivity ratio of Ki for human CB2 receptor to Ki for human CB1 receptor.
Data set [5] has as its target T1, Cannabinoid receptor 2. In words: Partial agonist activity at human CB2 receptor expressed in HEK293 cell membranes assessed as inhibition of forskolin-stimulated cAMP accumulation at 200 nM after 60 mins by HTRF assay. Type of data set: functional, cell-based. The essentials:
(§1)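 HEK293 cells stably expressing hCB2, 5.000 cells/well, forskolin-stimulated; Lance-Ultra TR-FRET cAMP kit, 60 min room temperature with HTRF reagents; 665/620 nm ratio converted to cAMP via standard curve; forskolin level set to 100%.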

For data set [6], the target named is T1, Cannabinoid receptor 2. Kind of data set: Partial agonist activity at human CB2 receptor expressed in HEK293 cell membranes assessed as inhibition of forskolin-stimulated cAMP accumulation at 1 uM after 60 mins by HTRF assay. Type of data set: functional, cell-based. The essentials: as §1
Data set [7] concerns the target T1, Cannabinoid receptor 2. Kind of data set: Agonist activity at human CB2 receptor expressed in HEK293 cell membranes assessed as inhibition of forskolin-stimulated cAMP accumulation after 60 mins by HTRF assay. Type of data set: functional, cell-based.
The target of data set [8] is T1, Cannabinoid receptor 2. Kind of data set: Agonist activity at human CB2 receptor expressed in HEK293 cell membranes assessed as inhibition of forskolin-stimulated cAMP accumulation at 1 uM after 60 mins by HTRF assay. Type of data set: functional, cell-based. The essentials: as §1
In general terms: Changes in cAMP serve as a functional read-out for many G protein-coupled receptors.

The target of data set [9] is T1, Cannabinoid receptor 2. In words: Agonist activity at human CB2 receptor expressed in HEK293 cell membranes assessed as inhibition of forskolin-stimulated cAMP accumulation at 200 nM after 60 mins by HTRF assay. Type of data set: functional, cell-based. The method, boiled down:
as §1

Data set [10] concerns the target T1, Cannabinoid receptor 2. In words: Agonist activity at human CB2 receptor expressed in HEK293 cell membranes assessed as induction of [35S]-GTPgammaS binding after 60 mins by liquid scintillation spectrometric method. Type of data set: functional. On the technique in general: Binding of GTPγS marks nucleotide exchange on a G protein.

T1 sequence (P34972 whole entry): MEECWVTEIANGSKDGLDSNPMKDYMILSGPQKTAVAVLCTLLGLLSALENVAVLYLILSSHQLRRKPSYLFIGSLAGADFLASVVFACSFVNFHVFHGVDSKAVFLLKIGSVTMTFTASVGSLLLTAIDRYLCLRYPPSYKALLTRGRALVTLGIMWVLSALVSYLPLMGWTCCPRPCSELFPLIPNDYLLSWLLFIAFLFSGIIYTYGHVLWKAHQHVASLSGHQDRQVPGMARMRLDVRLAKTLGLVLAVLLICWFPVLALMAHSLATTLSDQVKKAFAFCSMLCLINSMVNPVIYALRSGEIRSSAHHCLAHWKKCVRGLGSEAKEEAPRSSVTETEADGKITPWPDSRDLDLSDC
Chain of Cannabinoid receptor 1 (P21554 whole entry): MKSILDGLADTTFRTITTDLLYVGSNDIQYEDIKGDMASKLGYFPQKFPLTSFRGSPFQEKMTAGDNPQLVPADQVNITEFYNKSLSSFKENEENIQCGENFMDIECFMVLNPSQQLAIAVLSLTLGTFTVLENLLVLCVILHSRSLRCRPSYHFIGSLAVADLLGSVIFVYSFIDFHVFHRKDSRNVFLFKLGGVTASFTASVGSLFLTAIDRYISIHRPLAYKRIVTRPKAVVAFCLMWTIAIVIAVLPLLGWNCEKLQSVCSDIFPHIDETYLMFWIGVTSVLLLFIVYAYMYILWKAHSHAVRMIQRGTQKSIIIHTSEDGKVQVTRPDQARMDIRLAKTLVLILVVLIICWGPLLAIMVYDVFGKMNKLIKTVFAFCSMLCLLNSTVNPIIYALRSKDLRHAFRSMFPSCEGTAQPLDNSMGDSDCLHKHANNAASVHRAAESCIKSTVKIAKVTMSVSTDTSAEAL

Consider `CCCCCCC(C)(C)c1cc(OC)c2c(c1)OC(C)(C)c1cn[nH]c1-2`, for which the PB entry in data set [1] is “Active”. Besides, the Ki on Cannabinoid receptor 1 was found to be 0.272 µM; at Cannabinoid receptor 2 [3], 0.0871 µM. Besides, the Ratio Ki in the data set listed under Homo sapiens [2] stood at 3.1.
As to `C=C(C)[C@@H]1CCC(C)=C[C@H]1c1c(O)cc(CCCCC)cc1O` [CANNABIDIOL], in data set [1], the PB result is “Active”.
As to `CCCCCCC(C)(C)c1cc(O)c2c(c1)OC(C)(C)c1cnn(-c3cccc(OC)c3)c1-2`, the Ki at Cannabinoid receptor 1 came to 6.44 µM; on Cannabinoid receptor 2 [3], 0.562 µM. Further, the Ratio Ki in the data set filed under Homo sapiens [2] was 11.5.
`CCCCCCC(C)(C)c1cc(O)c2c(c1)OC(C)(C)c1cnn(-c3ccc(Cl)cc3Cl)c1-2`: in the data set filed under Homo sapiens [4], the Ratio Ki was more than 7500. In addition, at Cannabinoid receptor 1 (hek293), the inhibitory constant (Ki) worked out at 0.0052 µM.
On to `CCCCCCC(C)(C)c1cc(O)c2c(c1)OC(C)(C)c1cn(CO)nc1-2`, for which the Ki on Cannabinoid receptor 1 stood at 0.218 µM; on Cannabinoid receptor 2 [3] it was 0.0594 µM. For the same molecule, the Ratio Ki in the data set listed under Homo sapiens [2] was determined as 3.7.
For `CCCCCCC(C)(C)c1cc(OCCCO)c2c(c1)OC(C)(C)c1cnn(-c3ccc(Cl)c(Cl)c3)c1-2`, the inhibition constant (Ki) on Cannabinoid receptor 1 and at Cannabinoid receptor 2 [3] was more than 40 µM in each case.
On to `CCCCCCC(C)(C)c1cc(OCc2ccccc2)c2c(c1)OC(C)(C)c1cnn(CC)c1-2`, for which the Ki on Cannabinoid receptor 1 came to 0.614 µM; on Cannabinoid receptor 2 [3] it was 0.296 µM. In the data set filed under Homo sapiens [2], the Ratio Ki turned out to be 2.
Turning to `CCCCCCC(C)(C)c1cc(OCCO)c2c(c1)OC(C)(C)c1cn(CC)nc1-2`, the PB entry in data set [1] is “Active”. Also, the inhibitory constant (Ki) at Cannabinoid receptor 1 is 6.51 µM; at Cannabinoid receptor 2 [3], 0.211 µM. In addition, the Ratio Ki in the data set listed under Homo sapiens [2] stood at 31.
Consider `CCCCCCC(C)(C)c1cc(OCCCO)c2c(c1)OC(C)(C)c1cnn(CC)c1-2`, for which the Ki on Cannabinoid receptor 1 was 1.61 µM; at Cannabinoid receptor 2 [3], 0.44 µM. In the data set listed under Homo sapiens [2], the Ratio Ki was determined as 3.6.
With `CCCCCCC(C)(C)c1cc(O)c2c(c1)OC(C)(C)c1cn(CC)nc1-2`, the Ratio Ki in the data set filed under Homo sapiens [4] is more than 2000. Affinity at Cannabinoid receptor 1 (hek293) was put at a Ki of 0.0186 µM.
Regarding `CCCCCCC(C)(C)c1cc(OCc2ccccc2)c2c(c1)OC(C)(C)c1cnn(-c3ccc(Cl)c(Cl)c3)c1-2`, the inhibition constant (Ki) at Cannabinoid receptor 1 was more than 40 µM; at Cannabinoid receptor 2 [3] it was 3.74 µM. Besides, the Ratio Ki in the data set listed under Homo sapiens [2] is more than 10.7.
`CCCCCCC(C)(C)c1cc(O)c2c(c1)OC(C)(C)c1cn[nH]c1-2`: the Ratio Ki in the data set listed under Homo sapiens [4] was more than 1400. This molecule showed a Ki at Cannabinoid receptor 1 (hek293) of 0.0285 µM.
Turning to `CCCCC/C=C\C/C=C\C/C=C\C/C=C\CCCC(=O)NCCO` [ANANDAMIDE], the PB result in [1] is reported as “Active”.
On to `CCCCCCC(C)(C)c1cc(OC)c2c(c1)OC(C)(C)c1cnn(CC)c1-2`, for which the inhibition result on Cannabinoid receptor 2 [5] and at Cannabinoid receptor 2 [6] was “Active” throughout. Besides, the inhibition constant (Ki) at Cannabinoid receptor 1 was 5.04 µM; at Cannabinoid receptor 2 [3], 0.159 µM. Also, the Ratio Ki in the data set listed under Homo sapiens [2] came out at 31.6.
Take `CCCCCCC(C)(C)c1cc(OCCCO)c2c(c1)OC(C)(C)c1cn(C)nc1-2`: the Ki on Cannabinoid receptor 1 is more than 40 µM; at Cannabinoid receptor 2 [3], 0.364 µM. Also, in the data set listed under Homo sapiens [2], the Ratio Ki is more than 110.
For the molecule `CCCCCCC(C)(C)c1cc2c(c3c1CCCO3)-c1nn(CC)cc1C(C)(C)O2`, on Cannabinoid receptor 2 [7], the maximal response (Emax) stood at 98%. The IC50 at Cannabinoid receptor 2 [7] came to 0.0255 µM. The Ki at Cannabinoid receptor 1 is more than 40 µM; at Cannabinoid receptor 2 [3], 0.122 µM. Moreover, the inhibition entry at Cannabinoid receptor 2 [8] and on Cannabinoid receptor 2 [9] was “Active” throughout. The Ratio Ki in the data set filed under Homo sapiens [2] is more than 330.
With `CCCCCCC(C)(C)c1cc(OC)c([C@H]2C=C(CO)[C@@H]3C[C@H]2C3(C)C)c(OC)c1`, the maximal effect (Emax) at Cannabinoid receptor 2 [10] was found to be 91%.
For the molecule `CCCCCCC(C)(C)c1cc(OCc2ccccc2)c2c(c1)OC(C)(C)c1cn(C)nc1-2`, the results for the Ki at Cannabinoid receptor 1 and at Cannabinoid receptor 2 [3] were 0.702 µM and 0.209 µM, respectively. In addition, the Ratio Ki in the data set listed under Homo sapiens [2] stood at 3.3.
Consider `CCCCCCC(C)(C)c1cc(OC)c2c(c1)OC(C)(C)c1cnn(-c3ccc(Cl)cc3Cl)c1-2`, for which the inhibition constant Ki on Cannabinoid receptor 1 was determined as 1.69 µM; on Cannabinoid receptor 2 [3], 1.49 µM.
In the case of `CCCCCCC(C)(C)c1cc(OCCO)c2c(c1)OC(C)(C)c1cn[nH]c1-2`, the Emax at Cannabinoid receptor 2 [7] was determined as 95%; at Cannabinoid receptor 2 [10], 110%. The half-maximal inhibitory concentration (IC50) at Cannabinoid receptor 2 [7] came to 0.0216 µM. Besides, the Ki at Cannabinoid receptor 1 stood at 0.0648 µM; at Cannabinoid receptor 2 [3], 0.0036 µM. The inhibition result on Cannabinoid receptor 2 [8] and on Cannabinoid receptor 2 [9] was “Active” each time. Also, the Ratio Ki in the data set filed under Homo sapiens [2] was 18.

One may read the Ki as a dissociation constant, usually derived from enzyme kinetics or from competition with a known ligand. Low readings indicate a stronger hold on the target, high ones a looser hold on the target. What is called Emax is the greatest response seen or fitted, relative to the assay's reference. For orientation: IC50 means the concentration at which inhibition is half-maximal.
